In assay [1] the target is T1, Polyunsaturated fatty acid 5-lipoxygenase (Rattus norvegicus, UniProt P12527).
T1 sequence (P12527 whole entry): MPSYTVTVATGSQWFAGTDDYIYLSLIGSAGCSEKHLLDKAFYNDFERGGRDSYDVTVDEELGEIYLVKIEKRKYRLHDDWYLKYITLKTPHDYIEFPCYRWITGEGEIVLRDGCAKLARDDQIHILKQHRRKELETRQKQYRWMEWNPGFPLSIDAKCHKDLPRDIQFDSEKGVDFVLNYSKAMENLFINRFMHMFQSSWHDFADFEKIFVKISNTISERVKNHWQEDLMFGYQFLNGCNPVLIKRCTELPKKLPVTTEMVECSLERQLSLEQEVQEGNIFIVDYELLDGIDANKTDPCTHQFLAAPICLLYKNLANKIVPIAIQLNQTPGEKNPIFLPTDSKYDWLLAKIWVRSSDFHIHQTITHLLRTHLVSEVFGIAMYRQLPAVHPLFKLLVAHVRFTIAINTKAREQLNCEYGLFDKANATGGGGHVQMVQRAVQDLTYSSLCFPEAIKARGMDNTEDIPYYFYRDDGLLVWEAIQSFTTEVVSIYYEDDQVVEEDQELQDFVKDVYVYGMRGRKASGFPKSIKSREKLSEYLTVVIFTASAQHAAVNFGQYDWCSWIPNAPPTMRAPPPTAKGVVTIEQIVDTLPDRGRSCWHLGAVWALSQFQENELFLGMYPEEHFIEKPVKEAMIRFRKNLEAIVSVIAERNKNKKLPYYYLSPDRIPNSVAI
Description: In vitro inhibitory activity against 5-lipoxygenase in rat RBL-1 cells. It is filed as cell-based. The gist of the method: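 RBL-1 cell homogenate, 20000g supernatant (from 6 × 10^4 cells) in 200-μL incubations with 2% DMSO vehicle and varied inhibitor concentrations. Reaction started with radiolabeled arachidonic acid, stopped by acidification and ether extraction. Products separated from substrate by TLC and counted by scintillation. Triplicate incubations, compared against mean of vehicle controls (n = 8). IC50 with 95% confidence limits from linear regression of % inhibition vs log concentration.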

The subject of assay [2] is Rattus norvegicus. Description: Inhibition of leukotriene biosynthesis was determined in vivo with the rat peritoneal anaphylaxis model administered perorally at 100 mg/kg; not significant. Also noted: dose 100 mg/kg. It is filed as functional, organism-based. Put shortly:
(§1)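 Fasted male Sprague-Dawley rats sensitized ip with rabbit anti-BSA in PBS pH 7.1, then challenged ip 3 h later with BSA (4 mg) in PBS containing 30 mM L-cysteine. Compound in 0.2% methylcellulose given by gavage 1 h before challenge; 6–8 rats per group. Peritoneal fluid collected 15 min after challenge, LTC4 measured by RIA. % inhibition vs control mean, ± SEM; significance at […].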

Assay [3] concerns Rattus norvegicus. Description: Plasma concentration was evaluated for corresponding carboxylic acid metabolite at 100 mg/kg dose peroral administration in rats after 20 min. In kind it is functional, organism-based. The arrangement: dose 100 mg/kg. The gist of the method:
(§2)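 Rats dosed by oral gavage, 100 mg/kg suspended in 0.2% methylcellulose (4 mL/kg). Blood taken from lateral tail vein, plasma separated. Proteins precipitated with 2 volumes methanol before reversed-phase HPLC, or plasma acidified and ether-extracted for normal-phase HPLC. Parent hydroxamate and carboxylic acid metabolite measured. Average of four determinations with range.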

For assay [4], the system named is Rattus norvegicus. Description: Plasma concentration was evaluated for corresponding carboxylic acid metabolite at 100 mg/kg dose peroral administration in rats after 60 min. It is filed as functional, organism-based. Also noted: dose 100 mg/kg. The gist of the method: as §2
In assay [5] the test system is Rattus norvegicus. Description: Plasma concentration was evaluated for corresponding hydroxamic acid metabolite at 100 mg/kg dose peroral administration in rats after 20 min. In kind it is functional, organism-based. The arrangement: dose 100 mg/kg. The gist of the method:
as §2

The test system of assay [6] is Rattus norvegicus. Description: Plasma concentration was evaluated for corresponding hydroxamic acid metabolite at 100 mg/kg dose peroral administration in rats after 60 min. It is filed as functional, organism-based. The arrangement: dose 100 mg/kg. The gist of the method: as §2
In assay [7] the test system is Rattus norvegicus. Description: Inhibition of leukotriene biosynthesis was determined in vivo with the rat peritoneal anaphylaxis model administered perorally at 100 mg/kg. It is filed as functional. Conditions: route oral. Put shortly:
as §1

Assay [8] has as its system Rattus norvegicus. Description: Inhibition of leukotriene biosynthesis was determined in vivo with the rat peritoneal anaphylaxis model administered perorally at 100 mg/kg *p > 0.05. In kind it is functional. The note with it: route oral. Put shortly: as §1

In general, IC50 refers to the point on the concentration scale where inhibition reaches its midpoint. Read a high IC50 as weaker potency. For orientation: inhibition in vivo means the relative decrease from the control value, in per cent. High values mean a response far below the control, low ones a response near the control.

Molecules are shown by their SMILES. Active and inactive are the calls of the source. The calls are words filed in the database; no cut-off is given here.

As to `Cc1cc(C)c(-c2ccc(/C=C/C(=O)N(C)O)cc2)c(C)c1`, the IC50 in assay [1] stood at 0.022 µM. The inhibition result in assay [2] is “inactive”.

Take `CCCCOc1ccc(C(C)C(=O)N(C)O)cc1` (stereo not drawn): the midpoint of inhibition in assay [1], the IC50, lay at 0.73 µM. Moreover, the Concentration in assay [3] stood at 40 µM; in assay [4], 50 µM; in assay [5] it was 38 µM; in assay [6], 13 µM. The same compound registered an inhibition in vivo at 100 mg/kg in assay [7] of 62%.

Turning to `COc1ccc2cc(C(C)C(=O)N(C)O)ccc2c1` (stereo not drawn), the 50% inhibitory concentration (IC50) in assay [1] was found to be 0.41 µM. Also, the Concentration in assay [3] was determined as 3 µM; in assay [4], 4 µM; in assay [5] it was 1.7 µM; in assay [6] it was 1.3 µM. The same compound returned an inhibition in vivo at 100 mg/kg in assay [7] of 52%.

In assay [1], `Cc1cc(C)c(-c2ccc(C(=O)N(C)O)cc2)c(C)c1` gave an IC50 of 0.06 µM. In assay [7], this compound displayed an inhibition in vivo at 100 mg/kg of 41%.

On to `Cc1cc(C)c(-c2ccc(C(=O)NO)cc2)c(C)c1`, for which the inhibition result in assay [2] is “inactive”.

For the compound `CC(C)Cc1ccc(C(C)C(=O)N(O)C(C)C)cc1` (stereo not drawn), the Concentration in assay [3], in assay [4], in assay [5] and in assay [6] was < 4 µM each time.

`CC(C)Cc1ccc(C(=O)N(C)O)cc1`: the Concentration was 432 µM in assay [3], 404 µM in assay [4], < 5 µM in assay [5] and < 5 µM in assay [6].

In turn, `CN(O)C(=O)/C=C/c1ccc2ccccc2c1` came in with an inhibition in vivo at 100 mg/kg in assay [8] of 66%.

`CC(C)Cc1ccc(C(C)C(=O)NO)cc1` (stereo not drawn) [IBUPROXAM] displayed a half-maximal inhibitory concentration (IC50) in assay [1] of 4.84 µM. The Concentration in assay [3] is 114 µM; in assay [4] it was 146 µM; in assay [5] it was 49 µM; in assay [6] it was 27 µM. Besides, the inhibition result in assay [2] was “inactive”.

Turning to `CC(C)Cc1ccc(C(C)(C)C(=O)N(C)O)cc1`, the Concentration in assay [3] was 9.3 µM; in assay [4] it was < 1 µM; in assay [5] it was 5.8 µM; in assay [6], < 1 µM.

Consider `CN(O)C(=O)c1ccc2ccccc2c1`, for which, in assay [2], the inhibition result is “inactive”.

As for `CC(C)Cc1ccc(C(C)C(=O)N(C)O)cc1` (stereo not drawn), the IC50 in assay [1] came to 0.98 µM. The Concentration amounted to 41 µM in assay [3], 36 µM in assay [4], 32 µM in assay [5] and 14 µM in assay [6]. The compound further gave an inhibition in vivo at 100 mg/kg in assay [7] of 65%.

As for `CC(C)Cc1ccc(CC(=O)N(C)O)cc1`, the Concentration in assay [3] amounted to 162 µM; in assay [4], 138 µM; in assay [5], 46 µM; in assay [6], 12 µM.

On to `CC(C)Cc1ccc(CCC(=O)N(C)O)cc1`, for which the Concentration was 349 µM in assay [3], 80 µM in assay [4], < 10 µM in assay [5] and < 10 µM in assay [6].

As to `CC(C)Oc1ccc(C(C)C(=O)N(C)O)cc1` (stereo not drawn), the 50% inhibitory concentration (IC50) in assay [1] is 3.7 µM. For the same compound, the Concentration in assay [6] is 38 µM. For the same compound, in assay [7], the inhibition in vivo at 100 mg/kg is 67%.

As to `CC(C)Cc1ccc(/C=C/C(=O)N(C)O)cc1`, the Concentration in assay [3] was 1.9 µM; in assay [4], 4.5 µM; in assay [5] it was < 4 µM; in assay [6] it was < 4 µM.

With `CC(C)Cc1ccc(C(C(=O)N(C)O)C(C)C)cc1` (stereo not drawn), the Concentration is 3.7 µM in assay [3], 7.5 µM in assay [4], 5 µM in assay [5] and 7.9 µM in assay [6].

`CC(C(=O)N(C)O)c1ccc(OCc2ccccc2)cc1` (stereo not drawn) had an IC50 in assay [1] of 0.28 µM. Besides, the Concentration in assay [3] was 16 µM; in assay [4] it was 51 µM; in assay [5] it was 8.4 µM; in assay [6], 7.9 µM. Besides, the inhibition in vivo at 100 mg/kg in assay [7] came out at 62%.

The record behind these values is ChEMBL document CHEMBL1123650, “In vivo characterization of hydroxamic acid inhibitors of 5-lipoxygenase” (J Med Chem, 1987).
